Assay results taken from ChEMBL document CHEMBL1154419, “Pharmacodynamic effects of telavancin against methicillin-resistant and methicillin-susceptible Staphylococcus aureus strains in the presence of human albumin or serum and in an in vitro kinetic model” (Antimicrob Agents Chemother, 2007).
The source made the active and inactive calls. The rule behind the calls is not given here.

How the values were obtained:
[1] = test system: Staphylococcus aureus; assay: Antibacterial activity against methicillin-susceptible Staphylococcus aureus ATCC 13709 assessed as bacterial killing at 10 times MIC after 6 hrs in PBS-nutrient depleted medium; type: functional, organism-based
[2] = test system: Staphylococcus aureus; assay: Antibacterial activity against methicillin-susceptible Staphylococcus aureus ATCC 13709 assessed as change in bacterial burden at 20 mg/liter after 2 hrs; type: functional
[3] = test system: Staphylococcus aureus; assay: Antibacterial activity against methicillin-resistant Staphylococcus aureus ATCC 33591 assessed as bacterial killing at 10 times MIC after 24 hrs in MH-broth; type: functional, organism-based
Method in brief: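 Strain diluted in M-H broth to approx. 10⁵ CFU/ml and grown 6 h into log phase, then split. Broth tubes got drug at 10× MIC directly. PBS tubes were transferred to PBS and held 3 h more, then dosed at 10× MIC. Growth controls were run in each medium. Viable counts at 0, 3, 6, 9, 12 and 24 h. Run in duplicate.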

[4] = test system: Staphylococcus aureus; assay: Antibacterial activity against methicillin-susceptible Staphylococcus aureus ATCC 13709 assessed as change in bacterial burden at 2.5 mg/liter after 6 hrs; type: functional
[5] = test system: Staphylococcus aureus; assay: Antibacterial activity against methicillin-susceptible Staphylococcus aureus ATCC 13709 assessed as change in bacterial burden at 40 mg/liter after 4 hrs; type: functional
[6] = test system: Staphylococcus aureus; assay: Antibacterial activity against methicillin-susceptible Staphylococcus aureus ATCC 13709 assessed as change in bacterial burden at 10 mg/liter after 8 hrs; type: functional
[7] = test system: Staphylococcus aureus; assay: Antibacterial activity against methicillin-susceptible Staphylococcus aureus ATCC 13709 assessed as change in bacterial burden at 2.5 mg/liter after 2 hrs; type: functional
[8] = test system: Staphylococcus aureus; assay: Antibacterial activity against methicillin-susceptible Staphylococcus aureus ATCC 13709 assessed as change in bacterial burden at 10 mg/liter after 4 hrs; type: functional
[9] = test system: Staphylococcus aureus; assay: Antibacterial activity against methicillin-resistant Staphylococcus aureus ATCC 33591 assessed as bacterial killing at 0.5 to 50 times MIC after 24 hrs in presence of 50% human serum; type: functional, organism-based
Method in brief: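 Static time-kill in M-H broth, in M-H broth with 40 g/liter fatty-acid-free purified human albumin, or in M-H broth with inactivated 50% human serum. Inoculum approx. 5 × 10⁵ CFU/ml, drug at 0.5, 1, 2.5, 5, 10, 25 and 50× MIC, 37°C. Samples at 0, 3, 6, 12 and 24 h plated on blood agar, counted after 24 h. Detection limit 5 × 10¹ CFU/ml. Run in duplicate.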

[10] = test system: Staphylococcus aureus; assay: Antibacterial activity against methicillin-susceptible Staphylococcus aureus ATCC 13709 assessed as change in bacterial burden at 1 mg/liter after 12 hrs; type: functional
Method in brief: (§1)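 In vitro kinetic model: spinner flask with 0.45-μm filter and prefilter, stirred, M-H broth at 37°C, starting inoculum approx. 5 × 10⁵ CFU/ml. Single initial drug dose of 1.0 to 40 mg/liter, with flow set to give a half-life of approx. 8 h. Viable counts at 0, 2, 4, 6, 8, 12 and 24 h. Duplicate runs per strain and concentration.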

[11] = test system: Staphylococcus aureus; assay: Antibacterial activity against methicillin-susceptible Staphylococcus aureus ATCC 13709 assessed as change in bacterial burden at 20 mg/liter after 12 hrs; type: functional
[12] = test system: Staphylococcus aureus; assay: Antibacterial activity against methicillin-resistant Staphylococcus aureus ATCC 33591 assessed as change in bacterial burden at 10 mg/liter after 12 hrs; type: functional; method in brief: as §1
[13] = test system: Staphylococcus aureus; assay: Antibacterial activity against methicillin-susceptible Staphylococcus aureus ATCC 13709 assessed as change in bacterial burden at 40 mg/liter after 8 hrs; type: functional
[14] = test system: Staphylococcus aureus; assay: Antibacterial activity against methicillin-susceptible Staphylococcus aureus ATCC 13709 assessed as change in bacterial burden at 1 mg/liter after 8 hrs; type: functional
[15] = AUC (0 to 24 hrs) in human at 10 mg/kg once daily; type: ADME, organism-based; set-up: time < 24 hr, dose 10 mg/kg; details: plasma

## CCCCCCCCCCNCCN[C@@]1(C)C[C@H](O[C@H]2[C@H](Oc3c4cc5cc3Oc3ccc(cc3Cl)[C@@H](O)[C@@H](NC(=O)[C@@H](CC(C)C)NC)C(=O)N[C@@H](CC(N)=O)C(=O)N[C@H]5C(=O)N[C@H]3C(=O)N[C@H](C(=O)N[C@H](C(=O)O)c5cc(O)c(CNCP(=O)(O)O)c(O)c5-c5cc3ccc5O)[C@H](O)c3ccc(c(Cl)c3)O4)O[C@H](CO)[C@@H](O)[C@@H]2O)O[C@@H](C)[C@H]1O [TELAVANCIN]
[1]
  Activity: Active
[2]
  deltalog10CFU/ml: -1.3
[3]
  Activity: Active
[4]
  deltalog10CFU/ml: -2.6
[5]
  deltalog10CFU/ml: -2.8
[6]
  deltalog10CFU/ml: -4.3
[7]
  deltalog10CFU/ml: -1.1
[8]
  deltalog10CFU/ml: -2.4
[9]
  Activity: Active
[10]
  deltalog10CFU/ml: -2.6
[11]
  deltalog10CFU/ml: -4.6
[12]
  deltalog10CFU/ml: -5.1
[13]
  deltalog10CFU/ml: -4.7
[14]
  deltalog10CFU/ml: -2.6
[15]
  AUC at 24 h: 51000 ng·h/mL
